Data published in ChEMBL document CHEMBL1124186, “Synthesis and evaluation of tylosin-related macrolides modified at the aldehyde function: a new series of orally effective antibiotics” (1988).
Values after ≈ are worked out from the molar mass of the structure shown.

What was measured:
Haemophilus influenzae [1] = assay: In vitro antimicrobial activity against Haemophilus influenzae.; format: functional
Staphylococcus aureus [2] = assay: In vitro antimicrobial activity against Staphylococcus aureus X1; format: functional
Streptococcus pyogenes [3] = assay: Effective dose against Streptococcus pyogenes C203 when administered orally; format: functional; settings: po
How it was run: (§1)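 Mouse protection test: infected mice were dosed twice, at 1 and 5 h postinfection, either subcutaneously or orally. […] The result is expressed as ED50 in mg/kg × 2.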

Streptococcus pyogenes [4] = assay: Effective dose against Streptococcus pyogenes C203 when administered sc; format: functional; how it was run: as §1
Streptococcus pyogenes [5] = assay: In vivo effective dose against experimental infections in rodent caused by Streptococcus pyogenes C203 when administered sc; format: functional
Streptococcus pneumoniae [6] = assay: In vitro antimicrobial activity against Streptococcus pneumoniae; format: functional
[7] = test system: Staphylococcus epidermidis; assay: In vitro antimicrobial activity against Staphylococcus epidermidis EPI1; format: functional
Enterococcus faecium = assay: In vitro antimicrobial activity against Streptococcus faecium X66; format: functional, streptococcus fae-cium
Streptococcus pyogenes [8] = assay: In vitro antimicrobial activity against Streptococcus pyogenes C203; format: functional
Streptococcus pyogenes [9] = assay: Antimicrobial activity against Streptococcus pyogenes C203; format: functional
Streptococcus pyogenes [10] = assay: In vivo effective dose against experimental infections in rodent caused by Streptococcus pyogenes C203 when administered orally; format: functional; settings: po
Bacteroides fragilis [11] = assay: In vitro antimicrobial activity against anaerobic bacteria bacteroides fragilis 111; format: functional
Bacteroides fragilis [12] = assay: In vitro antimicrobial activity against anaerobic bacteria bacteroides fragilis 1877; format: functional
Bacteroides fragilis [13] = assay: In vitro antimicrobial activity against anaerobic bacteria bacteroides fragilis 1936B,; format: functional
Eikenella corrodens = assay: In vitro antimicrobial activity against anaerobic bacteria bacteroides corrodens 1874; format: functional
Phocaeicola vulgatus = assay: In vitro antimicrobial activity against anaerobic bacteria bacteroides vulgatus 1211; format: functional
[14] = test system: Prevotella melaninogenica; assay: In vitro antimicrobial activity against anaerobic bacteria bacteroides melaninogenicus 1856,; format: functional
[15] = test system: Bacteroides thetaiotaomicron; assay: In vitro antimicrobial activity against anaerobic bacteria bacteroides thetaiotaomicron 1438; format: functional
Clostridioides difficile = assay: In vitro antimicrobial activity against anaerobic bacteria Clostridium difficile 2994; format: functional
Clostridium perfringens = assay: In vitro antimicrobial activity against anaerobic bacteria clostridium perfringens 81,; format: functional
Clostridium septicum = assay: In vitro antimicrobial activity against anaerobic bacteria clostridium septicum 1128; format: functional
Chlamydia trachomatis = assay: In vitro antimicrobial activity against chlamydia trachomatis.; format: functional
Fusobacterium = assay: In vitro antimicrobial activity against anaerobic bacteria fusobacterium symbiosum 1470; format: functional
Haemophilus influenzae [16] = assay: In vitro antimicrobial activity against aerobic bacteria Haemophilus influenzae 76; format: functional
Haemophilus influenzae [17] = assay: In vitro antimicrobial activity against aerobic bacteria Haemophilus influenzae MX366,; format: functional
[18] = test system: Haemophilus parainfluenzae; assay: In vitro antimicrobial activity against aerobic bacteria Haemophilus parainfluenzae 9796; format: functional
[19] = In vitro antimicrobial activity against anaerobic bacteria peptostreptococcus intermedius 1264; format: functional
[20] = test system: Peptoniphilus asaccharolyticus; assay: In vitro antimicrobial activity against anaerobic bacteria peptococcus asaccharolyticus 1302; format: functional
Anaerococcus prevotii = assay: In vitro antimicrobial activity against anaerobic bacteria peptococcus prevoti 1281; format: functional
Cutibacterium acnes = assay: In vitro antimicrobial activity against anaerobic bacteria propionibacterium acnes 79; format: functional
[21] = test system: Staphylococcus epidermidis; assay: In vitro antimicrobial activity against aerobic bacteria Streptococcus epi 270; format: functional
Staphylococcus aureus [22] = assay: In vitro antimicrobial activity against aerobic bacteria Staphylococcus aureus 513E; format: functional
Staphylococcus aureus [23] = assay: In vitro antimicrobial activity against aerobic bacteria Staphylococcus aureus V140,; format: functional
Staphylococcus aureus [24] = assay: In vitro antimicrobial activity against aerobic bacteria Staphylococcus aureus V41; format: functional
Staphylococcus aureus [25] = assay: In vitro antimicrobial activity against aerobic bacteria Staphylococcus aureus X400; format: functional
Streptococcus pyogenes [26] = assay: In vivo activity against experimental infections in rodent caused by Streptococcus pyogenes C203 when administered orally; format: functional; settings: po
Streptococcus pneumoniae [27] = assay: In vivo effective dose against experimental infections in mice Streptococcus pneumoniae park when administered orally; format: functional; settings: po
Streptococcus pneumoniae [28] = assay: In vivo effective dose against experimental infections in mice Streptococcus pneumoniae park when administered sc; format: functional
Streptococcus pneumoniae [29] = assay: In vitro antimicrobial activity against aerobic bacteria Streptococcus pneumoniae B1-438; format: functional, streptococcus pneum
Streptococcus sanguinis = assay: In vitro antimicrobial activity against aerobic bacteria Streptococcus sanguis MX132; format: functional
Streptococcus pyogenes [30] = assay: Activity against Streptococcus pyogenes C203 when administered orally; format: functional; settings: po; how it was run: as §1
Streptococcus pyogenes [31] = assay: Activity against Streptococcus pyogenes C203 when administered sc; format: functional; how it was run: as §1
[32] = test system: Staphylococcus epidermidis; assay: In vitro antimicrobial activity against aerobic bacteria Streptococcus epi 222; format: functional
Staphylococcus aureus [33] = assay: In vivo effective dose against experimental infections in mice Staphylococcus aureus X1 when administered orally; format: functional; settings: po
Staphylococcus aureus [34] = assay: In vivo effective dose against experimental infections in mice Staphylococcus aureus X1 when administered sc; format: functional
Streptococcus viridans = assay: In vitro antimicrobial activity against aerobic bacteria Streptococcus viridans 9943; format: functional
[35] = test system: Peptostreptococcus anaerobius; assay: In vitro antimicrobial activity against anaerobic bacteria peptostreptococcus anaerobius 1428,; format: functional
Streptococcus [36] = assay: In vitro antimicrobial activity against aerobic bacteria Streptococcus B 5; format: functional
Staphylococcus aureus [37] = assay: In vitro antimicrobial activity against aerobic bacteria Staphylococcus aureus V135; format: functional
Haemophilus influenzae [38] = assay: In vitro antimicrobial activity against aerobic bacteria Haemophilus influenzae 465; format: functional
[39] = test system: Prevotella melaninogenica; assay: In vitro antimicrobial activity against anaerobic bacteria bacteroides melaninogenicus 2736; format: functional
[40] = test system: Fusobacterium necrophorum; assay: In vitro antimicrobial activity against anaerobic bacteria usobacterium necrophorum 6054A; format: functional
Collinsella aerofaciens = assay: In vitro antimicrobial activity against anaerobic bacteria eubacterium aerofaciens 1235; format: functional
Streptococcus pyogenes [41] = assay: In vivo pyogenes C203 when administered sc; format: functional
Streptococcus [42] = assay: In vitro antimicrobial activity against aerobic bacteria Streptococcus B 8
Streptococcus [43] = assay: In vitro antimicrobial activity against aerobic bacteria Streptococcus C 24
Streptococcus [44] = assay: In vitro antimicrobial activity against aerobic bacteria Streptococcus D 2041
Streptococcus [45] = assay: In vitro antimicrobial activity against aerobic bacteria Streptococcus D 8043
Streptococcus [46] = assay: In vitro antimicrobial activity against aerobic bacteria Streptococcus D 9960
Streptococcus [47] = assay: In vitro antimicrobial activity against aerobic bacteria Streptococcus G Kruder

Compound `CC[C@H]1OC(=O)C[C@@H](O)[C@H](C)[C@@H](O[C@@H]2O[C@H](C)[C@@H](O)[C@H](N(C)C)[C@H]2O)[C@@H](C)C[C@@H](C)C(=O)/C=C/C(C)=C/[C@@H]1CO[C@@H]1O[C@H](C)[C@@H](O)[C@@H](OC)[C@H]1OC` has an MIC (Haemophilus influenzae [1]) of 8 µg/mL (≈ 10.8 µM), an MIC (Staphylococcus aureus [2]) of 0.25 µg/mL (≈ 0.336 µM) and an ED50 (Streptococcus pyogenes [3]) of 1.6 mg/kg. For the same compound, the ED50 (Streptococcus pyogenes [4]) was 0.25 mg/kg, the ED50 (Streptococcus pyogenes [5]) was 1.6 mg/kg and the MIC (Streptococcus pneumoniae [6]) was 2 µg/mL (≈ 2.69 µM). It also gave an MIC [7] of 0.25 µg/mL (≈ 0.336 µM), an MIC (Enterococcus faecium) of 8 µg/mL (≈ 10.8 µM) and an MIC (Streptococcus pyogenes [8]) of 0.25 µg/mL (≈ 0.336 µM). It also gave an MIC (Streptococcus pyogenes [9]) of 8 µg/mL (≈ 10.8 µM) and an ED50 (Streptococcus pyogenes [10]) of 8 mg/kg.
Work on `CC[C@H]1OC(=O)C[C@@H](O)[C@H](C)[C@@H](O[C@@H]2O[C@H](C)[C@@H](O)[C@H](N(C)C)[C@H]2O)[C@@H](CC=O)C[C@@H](C)C(=O)/C=C/C(C)=C/[C@@H]1CO[C@@H]1O[C@H](C)[C@@H](O)[C@@H](OC)[C@H]1OC` yielded an MIC (Bacteroides fragilis [11]) of 8 µg/mL (≈ 10.4 µM), an MIC (Bacteroides fragilis [12]) of 8 µg/mL (≈ 10.4 µM) and an MIC (Bacteroides fragilis [13]) of 8 µg/mL (≈ 10.4 µM). For the same compound, the MIC (Eikenella corrodens) was 8 µg/mL (≈ 10.4 µM), the MIC (Phocaeicola vulgatus) was 8 µg/mL (≈ 10.4 µM) and the MIC [14] was 8 µg/mL (≈ 10.4 µM). It also gave an MIC [15] of 2 µg/mL (≈ 2.59 µM), an MIC (Clostridioides difficile) of 0.25 µg/mL (≈ 0.324 µM) and an MIC (Clostridium perfringens) of 0.25 µg/mL (≈ 0.324 µM). It also gave an MIC (Clostridium septicum) of 2 µg/mL (≈ 2.59 µM), an MIC (Chlamydia trachomatis) of 0.5 µg/mL (≈ 0.648 µM) and an MIC (Fusobacterium) of 2 µg/mL (≈ 2.59 µM). It also gave an MIC (Haemophilus influenzae [16]) of 8 µg/mL (≈ 10.4 µM), an MIC (Haemophilus influenzae [17]) of 32 µg/mL (≈ 41.5 µM) and an MIC (Haemophilus influenzae [1]) of 4 µg/mL (≈ 5.18 µM). It also gave an MIC [18] of 8 µg/mL (≈ 10.4 µM), an MIC [19] of 16 µg/mL (≈ 20.7 µM) and an MIC [20] of 8 µg/mL (≈ 10.4 µM). The MIC (Anaerococcus prevotii) was 4 µg/mL (≈ 5.18 µM), the MIC (Cutibacterium acnes) was 2 µg/mL (≈ 2.59 µM) and the MIC [21] was over 128 µg/mL. It also gave an MIC (Staphylococcus aureus [2]) of 0.5 µg/mL (≈ 0.648 µM), an MIC (Staphylococcus aureus [22]) of 1 µg/mL (≈ 1.3 µM) and an MIC (Staphylococcus aureus [23]) of 1 µg/mL (≈ 1.3 µM). The MIC (Staphylococcus aureus [24]) was 1 µg/mL (≈ 1.3 µM), the MIC (Staphylococcus aureus [25]) was 1 µg/mL (≈ 1.3 µM) and the ED50 (Streptococcus pyogenes [26]) was 84 mg/kg. For the same compound, the ED50 (Streptococcus pneumoniae [27]) was over 100 mg/kg, the ED50 (Streptococcus pneumoniae [28]) was over 10 mg/kg and the MIC (Streptococcus pneumoniae [29]) was over 128 µg/mL. For the same compound, the MIC (Streptococcus sanguinis) was 0.5 µg/mL (≈ 0.648 µM), the ED50 (Streptococcus pyogenes [30]) was 0.8 mg/kg and the ED50 (Streptococcus pyogenes [31]) was 0.25 mg/kg. It also gave an MIC (Streptococcus pneumoniae [6]) of 0.25 µg/mL (≈ 0.324 µM), an MIC [7] of 0.5 µg/mL (≈ 0.648 µM) and an MIC [32] of 0.25 µg/mL (≈ 0.324 µM). For the same compound, the ED50 (Staphylococcus aureus [33]) was over 100 mg/kg, the ED50 (Staphylococcus aureus [34]) was 3.9 mg/kg and the MIC (Enterococcus faecium) was 4 µg/mL (≈ 5.18 µM). The MIC (Streptococcus pyogenes [8]) was 0.25 µg/mL (≈ 0.324 µM), the MIC (Streptococcus viridans) was over 128 µg/mL and the MIC [35] was 4 µg/mL (≈ 5.18 µM). It also gave an MIC (Streptococcus [36]) of 0.5 µg/mL (≈ 0.648 µM), an MIC (Staphylococcus aureus [37]) of 1 µg/mL (≈ 1.3 µM) and an MIC (Haemophilus influenzae [38]) of 16 µg/mL (≈ 20.7 µM). The MIC [39] was 16 µg/mL (≈ 20.7 µM), the MIC [40] was 1 µg/mL (≈ 1.3 µM) and the MIC (Collinsella aerofaciens) was 0.12 µg/mL (≈ 0.155 µM). The ED50 (Streptococcus pyogenes [41]) was 1.4 mg/kg, the MIC (Streptococcus [42]) was 0.5 µg/mL (≈ 0.648 µM) and the MIC (Streptococcus [43]) was 0.5 µg/mL (≈ 0.648 µM). The MIC (Streptococcus [44]) was 0.5 µg/mL (≈ 0.648 µM), the MIC (Streptococcus [45]) was 0.5 µg/mL (≈ 0.648 µM) and the MIC (Streptococcus [46]) was 1 µg/mL (≈ 1.3 µM). It also gave an MIC (Streptococcus [47]) of 0.25 µg/mL (≈ 0.324 µM).
Work on `CC[C@H]1OC(=O)C[C@@H](O)[C@H](C)[C@@H](O[C@@H]2O[C@H](C)[C@@H](O)[C@H](N(C)C)[C@H]2O)[C@@H](C)C[C@@H](C)C(=O)/C=C/C(C)=C/[C@@H]1CO` yielded an MIC (Haemophilus influenzae [1]) of 4 µg/mL (≈ 7.02 µM), an MIC (Staphylococcus aureus [2]) of 4 µg/mL (≈ 7.02 µM) and an ED50 (Streptococcus pyogenes [3]) of 121 mg/kg. It also gave an ED50 (Streptococcus pyogenes [4]) of over 30 mg/kg, an ED50 (Streptococcus pyogenes [5]) of over 30 mg/kg and an MIC (Streptococcus pneumoniae [6]) of 4 µg/mL (≈ 7.02 µM). For the same compound, the MIC [7] was 2 µg/mL (≈ 3.51 µM), the MIC (Enterococcus faecium) was 4 µg/mL (≈ 7.02 µM) and the MIC (Streptococcus pyogenes [8]) was 4 µg/mL (≈ 7.02 µM). For the same compound, the MIC (Streptococcus pyogenes [9]) was 4 µg/mL (≈ 7.02 µM) and the ED50 (Streptococcus pyogenes [10]) was 121 mg/kg.
